Measured values published in ChEMBL document CHEMBL3632581, “Dimers of Melampomagnolide B Exhibit Potent Anticancer Activity against Hematological and Solid Tumor Cells” (J Med Chem, 2015).

Key:
HL-60(TB) = test: Cytotoxicity against human HL-60(TB) cells after 48 hrs by SRB assay; format: functional; conditions: HL-60, 48 h
Summary of the method: (§1)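 NCI-60 five-dose screen at 10−8 to 10−4 M. Cells were plated at 5,000–40,000/well in RPMI 1640 with 5% FBS and 2 mM L-glutamine, then preincubated 24 h, and time-zero plates were TCA-fixed. Compound was added from DMSO stocks and exposed 48 h at 37 °C. Cells were TCA-fixed, SRB-stained, and read at 515 nm. LC50 is the concentration halving the cell population through cell death.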

K562 = test: Cytotoxicity against human K562 cells after 48 hrs by SRB assay; format: functional; conditions: K562, 48 h; summary of the method: as §1
SR = test: Cytotoxicity against human SR cells after 48 hrs by SRB assay; format: functional
Summary of the method: (§2)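 NCI-60 screen: cells grown in RPMI 1640 with 5% FBS and 2 mM L-glutamine, plated at 5,000–40,000 cells/well by doubling time, and preincubated 24 h at 37 °C before drug. Drug was diluted from DMSO stock and given at five concentrations, 10−4 to 10−8 M, for 48 h. Cells fixed with cold TCA, SRB stained, OD read at 515 nm against time-zero and vehicle plates. LC50 taken as the concentration that halves cell population through cell death.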

A549 = test: Cytotoxicity against human A549 cells after 48 hrs by SRB assay; format: functional; conditions: A549, 48 h; summary of the method: as §1
HOP-92 = test: Cytotoxicity against human HOP92 cells after 48 hrs by SRB assay; format: functional; conditions: HOP-92, 48 h; summary of the method: as §1
NCI-H460 = test: Cytotoxicity against human NCI-H460 cells after 48 hrs by SRB assay; format: functional; conditions: NCI-H460, 48 h; summary of the method: as §1
NCI-H522 = test: Cytotoxicity against human NCI-H522 cells after 48 hrs by SRB assay; format: functional; conditions: NCI-H522, 48 h; summary of the method: as §1
COLO 205 = test: Cytotoxicity against human COLO205 cells after 48 hrs by SRB assay; format: functional; conditions: COLO 205, 48 h; summary of the method: as §1
SW-620 = test: Cytotoxicity against human SW620 cells after 48 hrs by SRB assay; format: functional; conditions: SW-620, 48 h; summary of the method: as §2
SF-539 = test: Cytotoxicity against human SF539 cells after 48 hrs by SRB assay; format: functional; conditions: SF-539, 48 h; summary of the method: as §1
SNB-75 = test: Cytotoxicity against human SNB75 cells after 48 hrs by SRB assay; format: functional; conditions: SNB-75, 48 h; summary of the method: as §1
Malme-3M = test: Cytotoxicity against human MALME-3M cells after 48 hrs by SRB assay; format: functional; summary of the method: as §1
M14 = test: Cytotoxicity against human M14 cells after 48 hrs by SRB assay; format: functional; conditions: M14, 48 h; summary of the method: as §1
MDA-MB-435 = test: Cytotoxicity against human MDA-MB-435 cells after 48 hrs by SRB assay; format: functional; conditions: MDA-MB-435, 48 h; summary of the method: as §1
SK-MEL-28 = test: Cytotoxicity against human SK-MEL-28 cells after 48 hrs by SRB assay; format: functional; conditions: SK-MEL-28, 48 h; summary of the method: as §1
SK-MEL-5 = test: Cytotoxicity against human SK-MEL-5 cells after 48 hrs by SRB assay; format: functional; conditions: SK-MEL-5, 48 h; summary of the method: as §1
UACC-257 = test: Cytotoxicity against human UACC257 cells after 48 hrs by SRB assay; format: functional; conditions: UACC-257, 48 h; summary of the method: as §2
OVCAR-4 = test: Cytotoxicity against human OVCAR4 cells after 48 hrs by SRB assay; format: functional; conditions: OVCAR-4, 48 h; summary of the method: as §1
SK-OV-3 = test: Cytotoxicity against human SKOV3 cells after 48 hrs by SRB assay; format: functional; conditions: SK-OV-3, 48 h; summary of the method: as §1
786-0 = test: Cytotoxicity against human 786-0 cells after 48 hrs by SRB assay; format: functional; conditions: 786-0, 48 h; summary of the method: as §1
A498 = test: Cytotoxicity against human A498 cells after 48 hrs by SRB assay; format: functional; conditions: A498, 48 h; summary of the method: as §1
ACHN = test: Cytotoxicity against human ACHN cells after 48 hrs by SRB assay; format: functional; summary of the method: as §1
CAKI-1 = test: Cytotoxicity against human Caki1 cells after 48 hrs by SRB assay; format: functional; conditions: CAKI-1, 48 h; summary of the method: as §1
TK-10 = test: Cytotoxicity against human TK10 cells after 48 hrs by SRB assay; format: functional; conditions: TK-10, 48 h; summary of the method: as §2
UO-31 = test: Cytotoxicity against human UO31 cells after 48 hrs by SRB assay; format: functional; conditions: UO-31, 48 h; summary of the method: as §2
PC-3 = test: Cytotoxicity against human PC3 cells after 48 hrs by SRB assay; format: functional; conditions: PC-3, 48 h; summary of the method: as §1
DU-145 = test: Cytotoxicity against human DU145 cells after 48 hrs by SRB assay; format: functional; conditions: DU-145, 48 h; summary of the method: as §1
[1] = Cytotoxicity against human Hs 578T cells after 48 hrs by SRB assay; format: functional; summary of the method: as §1
BT-549 = test: Cytotoxicity against human BT549 cells after 48 hrs by SRB assay; format: functional; conditions: BT-549, 48 h; summary of the method: as §1
[2] = Antileukemic activity against human AML01 cells after 24 hrs by annexin V/7-AAD staining-based flow cytometric analysis; format: functional, cell-based
Summary of the method: (§3)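 Primary AML specimens from consenting donors, isolated by Ficoll-Paque gradient and sometimes cryopreserved. Cells were held 1 h in serum-free IMDM with 20% BIT 9500, LDL and β-mercaptoethanol before drug (DMSO stock diluted in PBS, ≤0.5% DMSO final). Exposure was 24 h over 0.5-10 μM. Annexin V/7-AAD double-negative cells, normalized to vehicle, gave the EC50. Run in triplicate.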

[3] = Antileukemic activity against human AML02 cells after 24 hrs by annexin V/7-AAD staining-based flow cytometric analysis; format: functional, cell-based; summary of the method: as §3
[4] = Antileukemic activity against human AML04 cells after 24 hrs by annexin V/7-AAD staining-based flow cytometric analysis; format: functional, cell-based; summary of the method: as §3
[5] = Cytotoxicity against hematopoietic progenitor cells isolated from human umbilical cord blood by annexin V staining-based flow cytometric analysis; format: cell-based
Summary of the method: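 Cord-blood mononuclear cells from Ficoll-Paque were plated in serum-free medium, with drug from a DMSO stock (≤0.5% DMSO final). Cells were stained for CD34, CD45 and annexin V. The non-apoptotic fraction (annexin V-negative within the CD34+CD45dim compartment) was normalized to vehicle, and EC50 was fitted where possible. Triplicate.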

[6] = Potency index, ratio of parthenolide EC50 to compound EC50 for human M9-ENL1 cells; format: functional
[7] = read-out: LC50 (the source's name)

C=C1C(=O)O[C@H]2[C@H]1CC/C(COC(=O)NCCCCCNC(=O)OC/C1=C/CC[C@@]3(C)O[C@H]3[C@H]3OC(=O)C(=C)[C@@H]3CC1)=C\CC[C@@]1(C)O[C@@H]21
GI50 (HL-60(TB)): 0.31 µM
CC50 (HL-60(TB); [7]): > 100 µM
GI50 (K562): 0.56 µM
CC50 (K562; [7]): > 100 µM
GI50 (SR): 0.38 µM
CC50 (SR; [7]): > 100 µM
GI50 (A549): 14.9 µM
CC50 (A549; [7]): 71.7 µM
GI50 (HOP-92): 1.3 µM
CC50 (HOP-92; [7]): 8.61 µM
GI50 (NCI-H460): 4.34 µM
CC50 (NCI-H460; [7]): 50.7 µM
GI50 (NCI-H522): 0.22 µM
CC50 (NCI-H522; [7]): 0.88 µM
GI50 (COLO 205): 0.52 µM
CC50 (COLO 205; [7]): 7.97 µM
GI50 (SW-620): 0.43 µM
CC50 (SW-620; [7]): 5.14 µM
GI50 (SF-539): 1.92 µM
CC50 (SF-539; [7]): 12.7 µM
GI50 (SNB-75): 2.2 µM
CC50 (SNB-75; [7]): 33.8 µM
GI50 (Malme-3M): 2.06 µM
CC50 (Malme-3M; [7]): 27.3 µM
GI50 (M14): 1.71 µM
CC50 (M14; [7]): 8.2 µM
GI50 (MDA-MB-435): 1.51 µM
CC50 (MDA-MB-435; [7]): 7.3 µM
GI50 (SK-MEL-28): 1.58 µM
CC50 (SK-MEL-28; [7]): 12.6 µM
GI50 (SK-MEL-5): 3.19 µM
CC50 (SK-MEL-5; [7]): 37 µM
GI50 (UACC-257): 2.07 µM
CC50 (UACC-257; [7]): 42.4 µM
GI50 (OVCAR-4): 2.72 µM
CC50 (OVCAR-4; [7]): 41.9 µM
GI50 (SK-OV-3): 5.99 µM
CC50 (SK-OV-3; [7]): 49.9 µM
GI50 (786-0): 1.57 µM
CC50 (786-0; [7]): 6.39 µM
GI50 (A498): 6.24 µM
CC50 (A498; [7]): 47.5 µM
GI50 (ACHN): 3.05 µM
CC50 (ACHN; [7]): 35.4 µM
GI50 (CAKI-1): 16.1 µM
CC50 (CAKI-1; [7]): 68.1 µM
GI50 (TK-10): 1.82 µM
CC50 (TK-10; [7]): 11.8 µM
GI50 (UO-31): 8.9 µM
CC50 (UO-31; [7]): 52.3 µM
GI50 (PC-3): 3.79 µM
LC50 (concentration killing half the cell population) (PC-3): 49.4 µM
GI50 (DU-145): 3.06 µM
LC50 (concentration killing half the cells) (DU-145): 32.6 µM
GI50 [1]: 2.91 µM
CC50 [1, 7]: > 100 µM
GI50 (BT-549): 1 µM
LC50 (BT-549): 4.96 µM
EC50 [2]: 1.6 µM
EC50 [3]: 0.9 µM
EC50 [4]: 3.5 µM
EC50 [5]: > 10 µM
Ratio EC50 [6]: 2
